From ChEMBL document CHEMBL1177665, “Discovery of potent and orally active tricyclic-based FBPase inhibitors” (Bioorg Med Chem, 2010)
Calls of active or inactive are those of the source. The rule behind the calls is not given here.

Key:
[1] = biological target: T1, Fructose-1,6-bisphosphatase 1 (Homo sapiens, UniProt P09467); experiment: Inhibition of human FBase
T1 sequence (P09467 whole entry): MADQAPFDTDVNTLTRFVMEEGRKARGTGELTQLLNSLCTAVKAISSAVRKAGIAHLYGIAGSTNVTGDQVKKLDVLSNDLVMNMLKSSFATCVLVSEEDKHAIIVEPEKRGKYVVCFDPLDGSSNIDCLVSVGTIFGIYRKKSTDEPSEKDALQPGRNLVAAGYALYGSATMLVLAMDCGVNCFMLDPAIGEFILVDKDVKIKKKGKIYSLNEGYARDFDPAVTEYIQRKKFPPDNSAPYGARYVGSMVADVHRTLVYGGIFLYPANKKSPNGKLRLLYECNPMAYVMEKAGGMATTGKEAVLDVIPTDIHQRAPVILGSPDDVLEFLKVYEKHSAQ

[2] = Antidiabetic activity in monkey hepatocytes assessed as inhibition of glucose production after 4 hrs; format: functional, cell-based; conditions: Macaca mulatta, Hepatocyte
How it was run: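 Monkey hepatocytes in phosphate buffered saline with 25 mM sodium bicarbonate, 25 mM HEPES, 1% BSA; compound preincubation only 2 min, then washed out and cells incubated 4 h with 10 mM lactate plus 1 mM pyruvate. Medium glucose measured by Glucose CII-test; IC50 reported as mean SD (n = 7).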

[3] = Inhibition of monkey FBase; parameters: species or system Macaca mulatta
Cynomolgus monkey = experiment: Antidiabetic activity in cynomolgus monkey assessed as decrease in blood glucose level at 20 mg/kg, po after 4 hrs; format: functional, organism-based; parameters: dose 20 mg/kg; conditions: Macaca fascicularis
How it was run: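 Overnight-fasted cynomolgus monkeys (n = 7, 5–8 years old) dosed orally at 20 mg/kg in vehicle (50% PEG 400, 0.5% MC, 0.5% Tween 80) or vehicle alone; crossover in same animals with at least 2-week washout. Blood drawn predose and 1–12 h post-dose; plasma glucose read on i-STAT 300F analyser; mean S.E.M., paired t-test versus vehicle.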

| Structure (SMILES) | IC50 [1] | IC50 [3] | IC50 [2] | Activity (Cynomolgus monkey) |
| --- | --- | --- | --- | --- |
| CCOC(=O)[C@H](C)NP(=O)(N[C@@H](C)C(=O)OCC)c1ccc(-c2nc(N)sc2CC(C)C)o1 | 0.01 µM | 0.03 µM | 10 µM |  |
| CCOC(=O)[C@H](C)NP(=O)(COc1ccc(C(=O)NCC(C)(C)C)c2c1-c1ncsc1C2)N[C@@H](C)C(=O)OCC | 0.011 µM | 0.031 µM | > 100 µM |  |
| CCOC(=O)CNP(=O)(COc1cc(C)c(C)c2c1-c1ncsc1C2)NCC(=O)OCC | 0.01 µM | 0.034 µM | 9.4 µM |  |
| Cc1cc(OCP(=O)(N[C@@H](C)C(=O)OC(C)C)N[C@@H](C)C(=O)OC(C)C)c2c(c1C)Cc1scnc1-2 | 0.01 µM | 0.034 µM | 9 µM |  |
| CCOC(=O)[C@H](C)NP(=O)(COc1ccc(CC)c2c1-c1ncsc1C2)N[C@@H](C)C(=O)OCC | 0.011 µM | 0.023 µM | 23 µM |  |

The remaining compounds from weak to strong by IC50 [1], led by results:

| IC50 [1] | IC50 [3] | Structure (SMILES) | IC50 [2] | Activity (Cynomolgus monkey) |
| --- | --- | --- | --- | --- |
| 0.01 µM | 0.034 µM | CCOC(=O)[C@H](C)NP(=O)(COc1cc(C)c(C)c2c1-c1ncsc1C2)N[C@@H](C)C(=O)OCC | 6.8 µM | Active |
| 0.008 µM | 0.024 µM | CCOC(=O)[C@H](C)NP(=O)(COc1ccc(C)c2c1-c1ncsc1C2)N[C@@H](C)C(=O)OCC | 7.4 µM |  |
| 0.002 µM | 0.019 µM | CCOC(=O)[C@H](C)NP(=O)(COc1ccc(C(=O)NC)c2c1-c1ncsc1C2)N[C@@H](C)C(=O)OCC | > 100 µM |  |
| 0.001 µM | 0.022 µM | CCOC(=O)[C@H](C)NP(=O)(COc1ccc(C(N)=O)c2c1-c1ncsc1C2)N[C@@H](C)C(=O)OCC | 94 µM |  |
